Experimental data: ChEMBL document CHEMBL5036380, “New Highly Potent NLRP3 Inhibitors: Furanochalcone Velutone F Analogues” (ACS Med Chem Lett, 2022)
Active and inactive are the calls of the source. No cut-off for these calls is given here.

What was measured:
THP-1 [1] = test: Antiinflammatory activity in human THP-1 cells assessed as inhibition of LPS-induced IL-1beta secretion in LPS stimulation for 3 hrs followed by pretreatment at 2uM for 40 min before induced with nigericin for 40 min measured by ELISA; type: functional; details: for inhibition at 2 µM: THP-1, 1.333 h, time 80 min; for inhibition: time 80.0 min
How it was run: (§1)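 THP-1 cells (2 × 10^5 cells/mL) differentiated with PMA (100 ng/mL) for 24 h. Next day, primed with LPS (1 μg/mL) for 3 h, then compound for 40 min, then nigericin (10 μM) for 40 min. IL-1β in supernatant measured by ELISA; % inhibition as mean ± SD of three independent experiments. The single-concentration screen used 2 μM.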

THP-1 [2] = test: Cytotoxicity against human THP-1 cells assessed as reduction in cell viability at 0.05 to 6.4 uM measured after 90 mins by CCK8 assay; type: cell-based; details: thp-1, 1.5 h, dose 0.05-6.4 µM
How it was run: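 THP-1 cells preincubated with compound (0.05–6.4 μM) for 1.5 h; viability read by CCK8 assay.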

THP-1 [3] = test: Antiinflammatory activity in human THP-1 cells assessed as inhibition of LPS-induced IL-1beta secretion in LPS stimulation for 3 hrs followed by pretreatment for 40 min before induced with nigericin for 40 min measured by ELISA; type: functional; details: time 80 min; 1.333 h; how it was run: as §1
Spleen = test: Downregulation of IL-1beta level in spleen of LPS treated C57BL/6J mouse at 10 mg/kg, iv measured after 6 hrs by ELISA

SMILES	inhibition at 2 µM (THP-1 [1]) [%]	inhibition (THP-1 [1])	further results
COc1c(/C=C/C(=O)c2cccc(-c3cccs3)n2)cc(OC)c2occc12	15.9	–	–
COc1cc(-c2ccccc2NS(C)(=O)=O)c(OC)cc1/C=C/C(=O)c1ccc(F)cc1	101	–	Activity (THP-1 [2]): Non-Toxic; Activity (THP-1 [3]): 0.407 µM
COc1c(/C=C/C(=O)c2ccc[nH]2)cc(OC)c2occc12	10.3	–	–
COc1c(/C=C/C(=O)c2ccc3ccccc3n2)cc(OC)c2occc12	32.1	–	–
COc1c(/C=C/C(=O)c2ccccn2)cc(OC)c2occc12	56.9	–	–
COc1c(C(=O)/C=C/c2ccccc2)cc(OC)c2occc12	15.5	–	–
COc1c(/C=C/C(=O)c2ccco2)cc(OC)c2occc12	32.8	–	–
C=CC(=O)N(Cc1cc(OC)c2occc2c1OC)c1cccc(Br)n1	–	inactive	–
COc1c(/C=C/C(=O)c2cccc(N)c2)cc(OC)c2occc12	58.8	–	–
COc1c(/C=C/C(=O)c2ccc(C(F)(F)F)cc2)cc(OC)c2occc12	50	–	–
COc1cc(-c2ccccc2C)c(OC)cc1/C=C/C(=O)c1ccc(F)cc1	–	inactive	–
COc1cc(C(=O)/C=C/c2cc(OC)c3occc3c2OC)cc(OC)c1OC	42	–	–
COc1cc(-c2cccc(Cl)c2)c(OC)cc1/C=C/C(=O)c1ccc(F)cc1	–	inactive	–
COc1c(/C=C/C(=O)c2ccc(F)cc2)cc(OC)c2occc12	88.2	–	Activity (THP-1 [2]): Non-Toxic; Activity (THP-1 [3]): 0.656 µM
COc1cc(-c2ccsc2)c(OC)cc1/C=C/C(=O)c1ccc(F)cc1	–	inactive	–
C=CC(=O)N(Cc1cc(OC)c2occc2c1OC)c1ccccc1	31.8	–	–
COc1cc(/C=C/C(=O)c2ccc(F)cc2)c(OC)cc1C=C(C)C	–	inactive	–
COc1c(/C=C/C(=O)c2ccc(Br)cc2)cc(OC)c2occc12	50.1	–	–
COc1cncc(-c2cc(OC)c(/C=C/C(=O)c3ccc(F)cc3)cc2OC)c1	–	inactive	–
C=CC(=O)N(Cc1cc(OC)c2occc2c1OC)c1ccc(F)cc1	15	–	–
COc1c(/C=C/C(=O)c2ccc(C#N)cc2)cc(OC)c2occc12	27.6	–	–
COc1c(CCC(=O)c2cccc(C(F)(F)F)c2)cc(OC)c2occc12	–	inactive	–
COc1c(CCC(=O)c2cccc(Br)n2)cc(OC)c2occc12	10.7	–	–
COc1c(/C=C/C(=O)Nc2ccccc2)cc(OC)c2occc12	7.4	–	–
COc1c(/C=C/C(=O)c2ccc(Cl)cn2)cc(OC)c2occc12	20.3	–	–
COc1cc(NS(C)(=O)=O)c(OC)cc1/C=C/C(=O)c1ccc(F)cc1	–	inactive	–
COc1c(/C=C/C(=O)Nc2cccc(Br)n2)cc(OC)c2occc12	–	inactive	–

SMILES	inhibition at 2 µM (THP-1 [1]) [%]	inhibition (THP-1 [1])	further results
COc1c(/C=C/C(=O)c2cccc(C(F)(F)F)n2)cc(OC)c2occc12	32.4	–	–
COc1cc(-c2ccccc2S(C)(=O)=O)c(OC)cc1/C=C/C(=O)c1ccc(F)cc1	102	–	Activity (THP-1 [2]): Non-Toxic; Activity (THP-1 [3]): 0.325 µM
COc1ccc(OC)c(/C=C/C(=O)c2ccc(F)cc2)c1	91.1	–	–
COc1c(/C=C/C(=O)C2CC2)cc(OC)c2occc12	8.7	–	–
COc1c(/C=C/C(=O)O)cc(OC)c2occc12	5.2	–	–
COc1c(/C=C/C(=O)c2cccc(C(F)(F)F)c2)cc(OC)c2occc12	64.7	–	–
COc1c(CCC(=O)c2ccc(F)cc2)cc(OC)c2occc12	–	inactive	–
COc1c(/C=C/C(=O)c2ccccc2)cc(OC)c2occc12	50.8	–	Activity (Spleen): Active
CC(C)(O)c1coc(S(=O)(=O)NC(=O)Nc2c3c(cc4c2CCC4)CCC3)c1	106	–	–
COc1c(/C=C/C(=O)c2cccc(C)c2)cc(OC)c2occc12	75	–	–
COc1c(CCC(=O)c2ccccc2)cc(OC)c2occc12	–	inactive	–
COc1c(/C=C/C(=O)Nc2cccc(C(F)(F)F)c2)cc(OC)c2occc12	–	inactive	–
COc1c(/C=C/C(=O)c2ccccc2F)cc(OC)c2occc12	50.4	–	–
COc1cc(-c2cc(F)cc(F)c2)c(OC)cc1/C=C/C(=O)c1ccc(F)cc1	–	inactive	–
COc1cc(/C=C/C(=O)c2ccc(F)cc2)c(OC)cc1C	80.6	–	–
COc1c(/C=C/C(=O)c2cccc(-c3ccccc3)n2)cc(OC)c2occc12	15.9	–	–
COc1c(/C=C/C(=O)c2ccccc2N)cc(OC)c2occc12	19.8	–	–
COc1c(/C=C/C(=O)c2ccc(N)cc2)cc(OC)c2occc12	–	inactive	–
C=CC(=O)N(Cc1cc(OC)c2occc2c1OC)c1cccc(C(F)(F)F)c1	–	inactive	–
COc1cc(NS(=O)(=O)C2CC2)c(OC)cc1/C=C/C(=O)c1ccc(F)cc1	24.8	–	–
COc1c(/C=C/C(=O)c2cccc(Br)n2)cc(OC)c2occc12	67.7	–	–
COc1c(/C=C/C(=O)c2cccc(F)c2)cc(OC)c2occc12	51.4	–	–
COc1cc(-c2cn[nH]c2)c(OC)cc1/C=C/C(=O)c1ccc(F)cc1	–	inactive	–
COc1c(/C=C/C(=O)c2cccc(O)c2)cc(OC)c2occc12	60.5	–	–
COc1c(/C=C/C(=O)Nc2ccc(F)cc2)cc(OC)c2occc12	–	inactive	–
COc1cc(-c2ccoc2)c(OC)cc1/C=C/C(=O)c1ccc(F)cc1	38.5	–	–
